We go through two molecules from ChEMBL document CHEMBL3425488, “Novel histone deacetylase inhibitors induce growth arrest, apoptosis, and differentiation in sarcoma cancer stem cells” (J Med Chem, 2015).

Molecules are shown by their SMILES. pIC50: −log10 of the molar value. The source made the active and inactive calls. The rule behind the calls is not given here.

What is called pIC50 is the negative decadic logarithm of the IC50, by convention in mol/L.

Assay [1] concerns MG-63. In words: Induction of apoptosis in human MG63 cells assessed as formation of apoptotic bodies after 48 hrs by Hoechst 33258 staining-based fluorescence microscopic analysis. The assay is classed as functional, cell-based. Summed up: (§1)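 Dissociated sarcospheres seeded on glass coverslips in complete IMDM and exposed to 0.5, 1 and 2 μM for 48 h; untreated cells as negative control. Fixed in methanol/acetic acid (3:1), then stained with 2.25 μg/mL Hoechst 33258 for 10 min at rt in the dark. Apoptotic-body nuclei counted over at least five fields (20× objective) and reported as percentage of cells.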

Assay [2] deals with RD. In words: Cytotoxicity against human RD cells assessed as cell viability after 72 hrs by MTT assay. In kind it is functional, cell-based. The gist of the method: (§2)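 Sarcosphere-derived CSC cultures exposed 72 h to concentrations from 100 μM down to 0.1 μM. Viability compared with DMSO-only treated cells. IC50 calculated by linear regression.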
For assay [3], the system named is MG-63. In words: Antiproliferative activity against human MG63 cells after 24 to 72 hrs by […] dye exclusion assay. The assay is classed as functional, cell-based. The gist of the method:
(§3)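 Sarcosphere-derived CSCs, dissociated to single cells, plated at 50000/well in complete IMDM for adhesion. After 24 h, exposed to 0.5, 1 and 2 μM. Viable cells counted by dye exclusion at 24, 48 and 72 h. Growth inhibition is expressed relative to DMSO-treated controls. Three experiments in duplicate.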
For orientation: Formazan colour is commonly taken as a measure of viable cells.

For assay [4], the system named is A204. In words: Induction of apoptosis in human A204 cells at 1 to 2 uM after 48 hrs by Hoechst 33258 staining-based fluorescence microscopic analysis. The assay is classed as functional, cell-based. The gist of the method:
as §1

For assay [5], the system named is A673. In words: Cytotoxicity against human A673 cells assessed as cell viability after 72 hrs by MTT assay. The assay is classed as functional, cell-based. Summed up:
as §2

The target of assay [6] is Histone deacetylase 4 (Homo sapiens, UniProt P56524). In words: Inhibition of recombinant HDAC4 (unknown origin) by homogeneous fluorescence release assay. Summed up:
(§4)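 Isoform enzyme assay run in 10-dose IC50 mode. Compounds were serially diluted 3-fold starting from 50 μM solutions.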

Assay [7] deals with RD. In words: Induction of apoptosis in human RD cells at 1 to 2 uM after 48 hrs by Hoechst 33258 staining-based fluorescence microscopic analysis. The assay is classed as functional, cell-based. Summed up:
as §1

Assay [8] concerns A673. In words: Induction of apoptosis in human A673 cells at 1 to 2 uM after 48 hrs by Hoechst 33258 staining-based fluorescence microscopic analysis. In kind it is functional, cell-based. The gist of the method: as §1
Assay [9] concerns RD. In words: Antiproliferative activity against human RD cells after 24 to 72 hrs by […] dye exclusion assay. The assay is classed as functional, cell-based. The gist of the method:
as §3

Assay [10] has as its system A673. In words: Antiproliferative activity against human A673 cells after 24 to 72 hrs by […] dye exclusion assay. The assay is classed as functional, cell-based. The gist of the method:
as §3

Assay [11] concerns A204. In words: Cytotoxicity against human A204 cells assessed as cell viability after 72 hrs by MTT assay. In kind it is functional, cell-based. The gist of the method: as §2
In assay [12] the test system is MG-63. In words: Cytotoxicity against human MG63 cells assessed as cell viability after 72 hrs by MTT assay. In kind it is functional, cell-based. Summed up:
as §2

Assay [13] concerns HOS. In words: Cytotoxicity against HOS cells assessed as cell viability after 72 hrs by MTT assay. The assay is classed as functional, cell-based. As to conditions: Homo sapiens. Summed up: as §2
For assay [14], the system named is MG-63. In words: Induction of apoptosis in human MG63 cells at 0.5 to 2 uM after 48 hrs by Alexa Fluor 488 Annexin V/propidium iodide staining-based flow cytometric analysis. The assay is classed as functional, cell-based. (A flow cytometer gives signals particle by particle.)
Assay [15] deals with HOS. In words: Induction of apoptosis in HOS cells at 1 to 2 uM after 48 hrs by Hoechst 33258 staining-based fluorescence microscopic analysis. In kind it is functional, cell-based. The settings on record: Homo sapiens. The gist of the method: as §1
Assay [16] has as its target Histone deacetylase 9 (Homo sapiens, UniProt Q9UKV0). In words: Inhibition of recombinant HDAC9 (unknown origin) by homogeneous fluorescence release assay. Summed up:
as §4

The target in assay [17] is T1, Protein deacetylase HDAC6 (Homo sapiens) (UniProt Q9UBN7).
T1 sequence (whole entry): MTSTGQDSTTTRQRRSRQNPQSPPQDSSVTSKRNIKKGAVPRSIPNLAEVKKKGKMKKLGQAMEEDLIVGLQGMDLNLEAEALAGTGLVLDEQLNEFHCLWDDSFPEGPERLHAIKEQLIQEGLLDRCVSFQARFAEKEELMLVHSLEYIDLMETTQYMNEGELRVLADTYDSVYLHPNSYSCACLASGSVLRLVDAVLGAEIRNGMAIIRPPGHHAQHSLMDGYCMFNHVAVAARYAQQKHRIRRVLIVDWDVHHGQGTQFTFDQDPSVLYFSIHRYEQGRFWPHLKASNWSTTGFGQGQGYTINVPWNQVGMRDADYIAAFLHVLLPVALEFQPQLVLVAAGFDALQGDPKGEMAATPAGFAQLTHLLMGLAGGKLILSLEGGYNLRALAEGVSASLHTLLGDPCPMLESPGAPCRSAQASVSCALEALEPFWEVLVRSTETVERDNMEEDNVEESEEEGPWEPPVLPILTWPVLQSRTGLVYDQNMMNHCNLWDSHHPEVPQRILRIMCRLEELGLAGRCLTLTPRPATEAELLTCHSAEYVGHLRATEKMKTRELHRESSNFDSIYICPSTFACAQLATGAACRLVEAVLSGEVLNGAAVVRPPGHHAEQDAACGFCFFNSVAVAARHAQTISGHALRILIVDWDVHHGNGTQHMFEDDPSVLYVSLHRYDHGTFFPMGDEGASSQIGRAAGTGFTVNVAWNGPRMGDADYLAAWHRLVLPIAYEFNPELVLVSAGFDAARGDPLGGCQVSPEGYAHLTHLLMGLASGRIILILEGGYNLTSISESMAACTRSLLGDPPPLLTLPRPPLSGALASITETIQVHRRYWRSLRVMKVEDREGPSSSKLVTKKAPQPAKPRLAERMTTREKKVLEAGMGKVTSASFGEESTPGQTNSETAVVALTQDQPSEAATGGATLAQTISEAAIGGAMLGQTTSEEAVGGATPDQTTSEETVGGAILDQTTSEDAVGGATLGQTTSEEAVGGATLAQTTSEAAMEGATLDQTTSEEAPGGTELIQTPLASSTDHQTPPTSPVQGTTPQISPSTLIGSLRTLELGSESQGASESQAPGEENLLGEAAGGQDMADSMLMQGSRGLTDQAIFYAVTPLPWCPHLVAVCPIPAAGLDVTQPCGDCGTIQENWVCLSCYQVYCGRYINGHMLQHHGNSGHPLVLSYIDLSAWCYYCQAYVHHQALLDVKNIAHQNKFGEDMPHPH
In words: Inhibition of HDAC6 in human MG63 cells assessed as upregulation of acetyl-tubulin level at 0.5 to 2 uM after 24 hrs by Western blot analysis relative to control. The assay is classed as cell-based. The settings on record: MG-63. Summed up: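 MG-63 sarcosphere-derived CSCs treated 24 h with 0.5 and 2 μM. Acetyl-tubulin measured by Western blot with densitometry normalized to TBP and expressed as index versus negative control.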

Assay [18] has as its system SK-ES1. In words: Induction of apoptosis in human SK-ES-1 cells at 1 to 2 uM after 48 hrs by Hoechst 33258 staining-based fluorescence microscopic analysis. The assay is classed as functional, cell-based. Summed up: as §1
Assay [19] has as its system SK-ES1. In words: Cytotoxicity against human SK-ES-1 cells assessed as cell viability after 72 hrs by MTT assay. In kind it is functional, cell-based. Summed up:
as §2

Chain of Histone deacetylase 4 (P56524 whole entry, canonical isoform): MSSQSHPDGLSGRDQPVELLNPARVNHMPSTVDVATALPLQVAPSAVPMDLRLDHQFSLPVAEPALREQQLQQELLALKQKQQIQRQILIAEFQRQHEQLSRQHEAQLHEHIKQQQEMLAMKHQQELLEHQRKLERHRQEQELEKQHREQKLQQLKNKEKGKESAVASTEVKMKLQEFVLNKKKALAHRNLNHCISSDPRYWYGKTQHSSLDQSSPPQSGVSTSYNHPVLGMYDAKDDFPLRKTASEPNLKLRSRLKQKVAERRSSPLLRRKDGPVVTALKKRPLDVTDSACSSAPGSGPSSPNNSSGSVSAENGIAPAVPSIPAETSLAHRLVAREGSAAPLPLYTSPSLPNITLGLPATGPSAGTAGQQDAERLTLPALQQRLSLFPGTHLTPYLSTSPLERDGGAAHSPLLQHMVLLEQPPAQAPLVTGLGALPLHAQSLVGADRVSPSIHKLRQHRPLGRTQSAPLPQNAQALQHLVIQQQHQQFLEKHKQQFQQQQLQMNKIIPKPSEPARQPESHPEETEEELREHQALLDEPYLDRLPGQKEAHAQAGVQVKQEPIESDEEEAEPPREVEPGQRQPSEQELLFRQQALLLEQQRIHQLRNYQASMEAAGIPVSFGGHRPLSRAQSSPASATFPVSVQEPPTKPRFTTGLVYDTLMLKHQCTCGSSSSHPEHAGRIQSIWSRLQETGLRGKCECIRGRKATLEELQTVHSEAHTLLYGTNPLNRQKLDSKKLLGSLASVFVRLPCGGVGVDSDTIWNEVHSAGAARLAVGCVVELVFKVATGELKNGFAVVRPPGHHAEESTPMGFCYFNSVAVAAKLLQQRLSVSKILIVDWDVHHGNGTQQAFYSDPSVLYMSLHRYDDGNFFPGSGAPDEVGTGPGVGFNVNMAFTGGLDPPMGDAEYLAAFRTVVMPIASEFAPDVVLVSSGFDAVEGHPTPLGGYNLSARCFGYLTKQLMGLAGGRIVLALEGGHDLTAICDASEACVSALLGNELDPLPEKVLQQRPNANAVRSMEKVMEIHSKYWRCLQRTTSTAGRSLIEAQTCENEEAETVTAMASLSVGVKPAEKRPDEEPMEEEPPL
Chain of Histone deacetylase 9 (Q9UKV0 whole entry): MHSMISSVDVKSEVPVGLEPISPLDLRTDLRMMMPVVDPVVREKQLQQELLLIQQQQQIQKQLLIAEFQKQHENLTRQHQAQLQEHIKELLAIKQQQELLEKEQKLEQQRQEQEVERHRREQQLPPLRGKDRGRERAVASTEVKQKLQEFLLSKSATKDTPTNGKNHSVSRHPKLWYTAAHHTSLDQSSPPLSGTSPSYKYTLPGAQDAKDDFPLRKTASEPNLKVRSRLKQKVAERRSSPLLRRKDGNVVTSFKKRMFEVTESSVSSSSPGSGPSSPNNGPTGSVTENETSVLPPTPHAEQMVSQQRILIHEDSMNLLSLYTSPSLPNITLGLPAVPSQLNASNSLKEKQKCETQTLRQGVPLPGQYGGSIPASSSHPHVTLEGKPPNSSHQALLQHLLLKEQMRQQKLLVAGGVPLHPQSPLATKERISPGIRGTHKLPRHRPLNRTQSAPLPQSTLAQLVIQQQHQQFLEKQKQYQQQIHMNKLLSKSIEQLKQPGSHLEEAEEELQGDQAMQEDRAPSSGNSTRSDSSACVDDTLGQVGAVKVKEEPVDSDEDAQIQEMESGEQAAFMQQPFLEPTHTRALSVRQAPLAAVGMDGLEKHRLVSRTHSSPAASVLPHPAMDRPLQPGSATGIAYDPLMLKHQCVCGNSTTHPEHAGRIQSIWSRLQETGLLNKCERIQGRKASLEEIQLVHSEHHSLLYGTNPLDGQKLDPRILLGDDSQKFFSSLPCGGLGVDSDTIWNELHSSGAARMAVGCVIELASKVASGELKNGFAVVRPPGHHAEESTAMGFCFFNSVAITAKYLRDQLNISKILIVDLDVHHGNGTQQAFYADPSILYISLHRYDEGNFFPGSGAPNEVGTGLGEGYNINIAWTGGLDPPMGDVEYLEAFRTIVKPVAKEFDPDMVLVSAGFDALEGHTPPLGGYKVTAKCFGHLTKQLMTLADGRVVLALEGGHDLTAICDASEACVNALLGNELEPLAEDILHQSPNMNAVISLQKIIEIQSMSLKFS

As to `O=C(CCCCSc1nc(-c2ccc(-c3ccccc3)cc2)cc(=O)[nH]1)NO`, the Activity result in assay [1], in [2], in [3], in assay [5], in [9] and in assay [10] was “Dose-dependent effect” each time. Also, the Activity result in assay [11], in [12], in assay [13] and in assay [19] was “Dose-dependent effect” in each case. The result in assay [4], in assay [7], in assay [8], in [14], in assay [15] and in [18] was Active. In addition, the negative-log IC50 (pIC50) in assay [6] and in assay [16] was less than 4.30 each time. Further, the inhibition entry in assay [17] was “Active”.

With `O=C(/C=C/c1ccc(NC(=O)C(Cc2ccccc2)c2ccccc2)cn1)NO` (stereo not drawn), the Activity result in assay [1], in assay [2], in [3], in assay [5], in [9] and in assay [10] was “Dose-dependent effect” throughout. In addition, the Activity entry in assay [11], in assay [12], in assay [13] and in assay [19] was “Dose-dependent effect” each time. Moreover, the outcome in assay [4] was inactive. Also, the pIC50 in assay [6] was 4.93; in [16] it was 4.97. Besides, the result in [7], in assay [8], in [14], in [15] and in [18] was Active. In addition, the inhibition entry in assay [17] is “Active”.
